Measured values published in ChEMBL document CHEMBL5321263, “Metabolomics-Guided Discovery, Isolation, Structure Elucidation, and Bioactivity of Myropeptins C-E from Myrothecium inundatum” (J Nat Prod, 2023).
Values after ≈ are worked out from the molar mass of the structure shown. Active and inactive are the calls of the source. The calls are words filed in the database; no cut-off is given here. Where a SMILES comes first, the peptide text is derived from it. [ ]: non-standard residue; d: D form. The star is where a group is joined. Lauroyl = CCCCCCCCCCCC(=O)*; Decanoyl = CCCCCCCCCC(=O)*; Aib = CC(C)(N)C(=O)O; βAla = NCCC(=O)O

How the values were obtained:
HCT-116 = experiment: Antiproliferative activity against human HCT-116 cells measured after 24 hrs by MTT assay; type: functional, cell-based; conditions: HCT-116, 24 h
Method in brief: (§1)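 MTT read-out after 24 h; HCT-116 (7000 cells/well) or MDA-MB-231 (8000 cells/well) in DMEM with 10% FBS, 37 °C, 5% CO2, plated overnight before dosing; MTT 0.5 mg/ml final, 2 h at 37 °C; formazan dissolved in DMSO, A550; vehicle (0.5% DMSO) set as 100% growth; biological triplicates, two technical replicates.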

[1] = Toxicity in human SK-MEL-5 cells assessed as calcium influx-mediated cell rupture at 16 uM measured upto 120 secs by fluorescence based analysis; conditions: sk-mel-5, 2 min, time < 120 sec
[2] = Toxicity in zebra fish AB embryo assessed as mortality at 10 uM incubated for 48 hrs relative to control; design: species or system Danio rerio; conditions: zebrafish, read-out: Activity
[3] = Toxicity in zebra fish AB embryo assessed as mortality incubated for 48 hrs; design: species or system Danio rerio; conditions: zebrafish
MDA-MB-231 = experiment: Antiproliferative activity against human MDA-MB-231 cells measured after 24 hrs by MTT assay; type: functional, cell-based; conditions: MDA-MB-231, 24 h; method in brief: as §1
[4] = Hemolytic activity in sheep erythrocytes assessed as hemolysis incubated for 1 hr by microplate reader based analysis; type: toxicity, cell-based, Ovis aries, Erythrocyte
Method in brief: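 Defibrinated sheep blood washed 3× in PBS, diluted 1:500 (~8×10^7 cells/mL); 190 μL suspension plus 10 μL 20-fold compound stock in PBS + 0.5% DMSO, 1 h at 37 °C; centrifuged, supernatant OD450; 0.1% Triton X-100 positive control; three independent experiments.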

Staphylococcus aureus [5] = experiment: Antimicrobial activity against methicillin resistant Staphylococcus aureus ATCC BAA41 measured after 16 hrs by CLSI protocol based method; type: functional
Staphylococcus aureus [6] = experiment: Antimicrobial activity against Staphylococcus aureus ATCC 25923 measured after 16 hrs by CLSI protocol based method; type: functional
OVCAR-8 = experiment: Antiproliferative activity against human OVCAR-8 cells measured after 24 hrs by MTT assay; type: functional; conditions: read-out: LC50 (the source's name)
Staphylococcus aureus [7] = experiment: Antimicrobial activity against multidrug resistant Staphylococcus aureus ATCC BAA-44 measured after 16 hrs by CLSI protocol based method; type: functional
[Candida] auris = Antimicrobial activity against Candida auris CDCB11903 measured after 16 hrs by CLSI protocol based method; type: functional; conditions: Candidozyma auris
SK-MEL-5 [8] = experiment: Induction of apoptosis in human SK-MEL-5 cells assessed as membrane blebbing at 1 uM measured after 30 mins by confocal microscopy based analysis; type: functional, cell-based
Method in brief: (§2)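 SK-Mel-5 on poly-L-lysine-coated coverslips, 24 h; 30 min at 37 °C with 2 μM MitoOrange, 0.1% Hoechst 33342 and 1 μM compound, 0.1% DMSO or 50 μM FCCP; washed in warm PBS with CaCl2/MgCl2; confocal imaging, 20x objective, transmitted light plus MitoOrange CMTMRos and Hoechst channels.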

SK-MEL-5 [9] = experiment: Induction of apoptosis in human SK-MEL-5 cells assessed as early apoptosis at 1 to 4 uM measured after 3 hrs by Annexin V-FITC/propidium iodide staining based flow cytometric analysis; type: functional, cell-based; conditions: dose 1-4 µM
Method in brief: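 SK-Mel-5 (1 × 10^6 cells per T25) grown 24 h, then treated 3 h in medium at 1 or 4 μM; 0.5% DMSO vehicle, 5 μM camptothecin control; trypsinised, washed, stained with FITC-annexin V and propidium iodide 15 min at RT in the dark, analysed by flow cytometry within 1 h.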

SK-MEL-5 [10] = experiment: Induction of mitochondrial membrane potential in human SK-MEL-5 cells assessed as reduction in accumulation of dye at 1 uM measured after 30 mins by […] staining based confocal microscopy analysis; type: functional, cell-based; method in brief: as §2
SK-MEL-5 [11] = experiment: Induction of calcium influx in human SK-MEL-5 cells assessed as increase in fluorescence at 1 to 4 uM measured upto 120 secs by fluorescence based assay; type: functional, cell-based; conditions: dose 1-4 µM, time <= 120.0 sec
[12] = Toxicity in zebra fish AB embryo assessed as mortality at 50 uM incubated for 48 hrs relative to control; design: species or system Danio rerio; conditions: zebrafish, read-out: Activity

SMILES	IC50 (HCT-116) [µM]	IC50 (MDA-MB-231) [µM]	IC50 at 1 h [4] [µM]	MIC (Staphylococcus aureus [5]) [µg/mL]	MIC (Staphylococcus aureus [6]) [µg/mL]	MIC (Staphylococcus aureus [7]) [µg/mL]	MIC ([Candida] auris) [µg/mL]	also measured
CCCCCCCCCCCC(=O)NC(C)(C)C(=O)N1CCC[C@H]1C(=O)NC(C)(C)C(=O)NC(C)(C)C(=O)N1CCC[C@H]1C(=O)NC(C)(C)C(=O)NC(C)(C)C(=O)N1CCC[C@H]1C(=O)N[C@@H](C)C(=O)NC(C)(C)C(=O)NCCC(=O)N[C@@H](C)C(=O)NC(C)(C)C(=O)NC(C)(C)C(=O)NCCC(=O)NC(C)(C)C(=O)NC(C)(C)C(=O)NC(C)(C)C(=O)N[C@@H](C)C(=O)NCCC(=O)O [listing 1 of 2 here]	1.2	1.5	1.5					Activity [1]: Toxic; mortality at 48 h, 10 µM [2]: 100%; EC50 at 48 h [3]: 5 µM
CCCCCCCCCCCC(=O)NC(C)(C)C(=O)N1CCC[C@H]1C(=O)NC(C)(C)C(=O)NC(C)(C)C(=O)N1CCC[C@H]1C(=O)NC(C)(C)C(=O)NC(C)(C)C(=O)N1CCC[C@H]1C(=O)N[C@@H](C)C(=O)NC(C)(C)C(=O)NCCC(=O)N[C@@H](C)C(=O)NC(C)(C)C(=O)NC(C)(C)C(=O)NCCC(=O)NC(C)(C)C(=O)NC(C)(C)C(=O)NC(C)(C)C(=O)N[C@@H](C)C(=O)NCCC(=O)O [listing 2 of 2 here]				4 (≈ 2.16 µM)	4 (≈ 2.16 µM)	4 (≈ 2.16 µM)	4 (≈ 2.16 µM)	CC50 (OVCAR-8): > 16 µM
COc1cccc2c1[C@H](OC)[C@]13O[C@@]1(C2=O)[C@H](O)[C@H](C)[C@@](O)(C(=O)[C@@H]1O[C@H]1C)[C@@H]3O	1.3	0.6						
CCCCCCCCCCCC(=O)NC(C)(C)C(=O)N1CCC[C@@H]1C(=O)NC(C)(C)C(=O)NC(C)(C)C(=O)N1CCC[C@@H]1C(=O)NC(C)(C)C(=O)NC(C)(C)C(=O)N1CCC[C@H]1C(=O)N[C@@H](C)C(=O)NC(C)(C)C(=O)NCCC(=O)N[C@@H](C)C(=O)NC(C)(C)C(=O)NC(C)(C)C(=O)NCCC(=O)NC(C)(C)C(=O)NC(C)(C)C(=O)NC(C)(C)C(=O)N[C@@H](C)C(=O)NCCC(=O)O								Activity (SK-MEL-5 [8]): inactive; Activity (SK-MEL-5 [9]): Active; Activity (SK-MEL-5 [10]): Active
C[C@H](CCC(=O)O)C[C@H](C)C[C@H](C)C(=O)/C=C(\O)[C@H](C)C[C@H](C)C/C=C/[C@@H](C)[C@@H](O)[C@@H](C)[C@@H](O)C[C@@H]1CC[C@@](C)([C@H]2CC[C@@](C)([C@@H](C)O)O2)O1								Activity (SK-MEL-5 [11]): Active
CCCCCCCCCC(=O)NC(C)(C)C(=O)N1CCC[C@H]1C(=O)NC(C)(C)C(=O)NC(C)(C)C(=O)N1CCC[C@H]1C(=O)NC(C)(C)C(=O)NC(C)(C)C(=O)N1CCC[C@H]1C(=O)N[C@@H](C)C(=O)NC(C)(C)C(=O)NCCC(=O)N[C@@H](C)C(=O)NC(C)(C)C(=O)NC(C)(C)C(=O)NCCC(=O)NC(C)(C)C(=O)NC(C)(C)C(=O)NC(C)(C)C(=O)N[C@@H](C)C(=O)NCCC(=O)O (Decanoyl-[Aib]P[Aib][Aib]P[Aib][Aib]PA[Aib][βAla]A[Aib][Aib][βAla][Aib][Aib][Aib]A[βAla]-OH) [listing 1 of 2 here]	5.2	9.2	7					EC50 at 48 h [3]: 30 µM; mortality at 48 h, 50 µM [12]: 100%
CCCCCCCCCC(=O)NC(C)(C)C(=O)N1CCC[C@H]1C(=O)NC(C)(C)C(=O)NC(C)(C)C(=O)N1CCC[C@H]1C(=O)NC(C)(C)C(=O)NC(C)(C)C(=O)N1CCC[C@H]1C(=O)N[C@@H](C)C(=O)NC(C)(C)C(=O)NCCC(=O)N[C@@H](C)C(=O)NC(C)(C)C(=O)NC(C)(C)C(=O)NCCC(=O)NC(C)(C)C(=O)NC(C)(C)C(=O)NC(C)(C)C(=O)N[C@@H](C)C(=O)NCCC(=O)O (Decanoyl-[Aib]P[Aib][Aib]P[Aib][Aib]PA[Aib][βAla]A[Aib][Aib][βAla][Aib][Aib][Aib]A[βAla]-OH) [listing 2 of 2 here]				16 (≈ 8.76 µM)	16 (≈ 8.76 µM)	16 (≈ 8.76 µM)	16 (≈ 8.76 µM)	
CCCCCCCCCC(=O)NC(C)(C)C(=O)N1CCC[C@H]1C(=O)NC(C)(C)C(=O)NC(C)(C)C(=O)N1CCC[C@H]1C(=O)NC(C)(C)C(=O)NC(C)(C)C(=O)N1CCC[C@H]1C(=O)NC(C)(C)C(=O)NC(C)(C)C(=O)NCCC(=O)N[C@@H](C)C(=O)NC(C)(C)C(=O)NC(C)(C)C(=O)NCCC(=O)NC(C)(C)C(=O)NC(C)(C)C(=O)NC(C)(C)C(=O)N[C@@H](C)C(=O)NCCC(=O)O (Decanoyl-[Aib]P[Aib][Aib]P[Aib][Aib]P[Aib][Aib][βAla]A[Aib][Aib][βAla][Aib][Aib][Aib]A[βAla]-OH) [listing 1 of 2 here]	6.1	8.2	10					
CCCCCCCCCC(=O)NC(C)(C)C(=O)N1CCC[C@H]1C(=O)NC(C)(C)C(=O)NC(C)(C)C(=O)N1CCC[C@H]1C(=O)NC(C)(C)C(=O)NC(C)(C)C(=O)N1CCC[C@H]1C(=O)NC(C)(C)C(=O)NC(C)(C)C(=O)NCCC(=O)N[C@@H](C)C(=O)NC(C)(C)C(=O)NC(C)(C)C(=O)NCCC(=O)NC(C)(C)C(=O)NC(C)(C)C(=O)NC(C)(C)C(=O)N[C@@H](C)C(=O)NCCC(=O)O (Decanoyl-[Aib]P[Aib][Aib]P[Aib][Aib]P[Aib][Aib][βAla]A[Aib][Aib][βAla][Aib][Aib][Aib]A[βAla]-OH) [listing 2 of 2 here]				16 (≈ 8.69 µM)	16 (≈ 8.69 µM)	16 (≈ 8.69 µM)	16 (≈ 8.69 µM)	
CCCCCCCCCCCC(=O)NC(C)(C)C(=O)N1CCC[C@H]1C(=O)NC(C)(C)C(=O)NC(C)(C)C(=O)N1CCC[C@H]1C(=O)NC(C)(C)C(=O)NC(C)(C)C(=O)N1CCC[C@H]1C(=O)NC(C)(C)C(=O)NC(C)(C)C(=O)NCCC(=O)N[C@@H](C)C(=O)NC(C)(C)C(=O)NC(C)(C)C(=O)NCCC(=O)NC(C)(C)C(=O)NC(C)(C)C(=O)NC(C)(C)C(=O)N[C@@H](C)C(=O)NCCC(=O)O (Lauroyl-[Aib]P[Aib][Aib]P[Aib][Aib]P[Aib][Aib][βAla]A[Aib][Aib][βAla][Aib][Aib][Aib]A[βAla]-OH) [listing 1 of 2 here]	9.5	11.1	2					
CCCCCCCCCCCC(=O)NC(C)(C)C(=O)N1CCC[C@H]1C(=O)NC(C)(C)C(=O)NC(C)(C)C(=O)N1CCC[C@H]1C(=O)NC(C)(C)C(=O)NC(C)(C)C(=O)N1CCC[C@H]1C(=O)NC(C)(C)C(=O)NC(C)(C)C(=O)NCCC(=O)N[C@@H](C)C(=O)NC(C)(C)C(=O)NC(C)(C)C(=O)NCCC(=O)NC(C)(C)C(=O)NC(C)(C)C(=O)NC(C)(C)C(=O)N[C@@H](C)C(=O)NCCC(=O)O (Lauroyl-[Aib]P[Aib][Aib]P[Aib][Aib]P[Aib][Aib][βAla]A[Aib][Aib][βAla][Aib][Aib][Aib]A[βAla]-OH) [listing 2 of 2 here]				8 (≈ 4.28 µM)	4 (≈ 2.14 µM)	8 (≈ 4.28 µM)	16 (≈ 8.56 µM)	
CC[C@H](C)C[C@H](C)CCCCCCCCC(=O)N[C@H]1C[C@@H](O)[C@@H](NCCN)NC(=O)[C@@H]2[C@@H](O)CCN2C(=O)[C@H]([C@H](O)CCN)NC(=O)[C@H]([C@H](O)[C@@H](O)c2ccc(O)cc2)NC(=O)[C@@H]2C[C@@H](O)CN2C(=O)[C@H]([C@@H](C)O)NC1=O [CASPOFUNGIN]							2 (≈ 1.83 µM)	
NC[C@H]1O[C@H](O[C@H]2[C@H](O)[C@@H](O[C@H]3O[C@H](CO)[C@@H](O)[C@H](N)[C@H]3O)[C@H](N)C[C@@H]2N)[C@H](O)[C@@H](O)[C@@H]1O [KANAMYCIN]					1 (≈ 2.06 µM)			
